Measurements published in ChEMBL document CHEMBL1121948, “Alkylation of the prosthetic heme in cytochrome P-450 during oxidative metabolism of the sedative-hypnotic ethchlorvynol” (1982).

Experiments:
Assay type in all cases: functional
[1] = organism: Rattus norvegicus; assay: Percentage cytochrome P-450 loss from phenobarbital pretreated rats was measured in the presence of the NADPH after 10 min; Not detectable
[2] = organism: Rattus norvegicus; assay: Percentage cytochrome P-450 loss from phenobarbital pretreated rats was measured in the presence of the Ethchlorvynol after 10 min; Not detectable
[3] = organism: Rattus norvegicus; assay: Percentage cytochrome P-450 loss from phenobarbital pretreated rats was measured in the presence of oxygen and NADPH after 10 min
Summary of the method: (§1)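 Liver microsomes from phenobarbital-pretreated male Sprague-Dawley rats (1 mg/mL protein) were incubated at 37 °C with 1 mM ethchlorvynol, 1 mM NADPH, 1.5 mM EDTA and 150 mM KCl in […], pH 7.4, under air. The reaction was started with NADPH. Cytochrome P-450 loss was measured spectroscopically. Values are the mean ± SD of three determinations.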

[4] = organism: Rattus norvegicus; assay: Percentage cytochrome P-450 loss from phenobarbital pretreated rats was measured in the presence of the Ethchlorvynol after 30 min; Not detectable
[5] = organism: Rattus norvegicus; assay: Percentage cytochrome P-450 loss from phenobarbital pretreated rats was measured in the presence of the Ethchlorvynol after 20 min; Not detectable
[6] = organism: Rattus norvegicus; assay: Heme loss from phenobarbital pretreated rats was measured in the presence of oxygen and NADPH after 20 min
Summary of the method: (§2)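 This was a separate 20-min experiment using the standard microsomal mix at 37 °C: phenobarbital-induced rat microsomes at 1 mg/mL, 1 mM ethchlorvynol, 1 mM NADPH, EDTA and KCl in phosphate buffer pH 7.4. P-450 loss was measured spectroscopically and heme loss by the pyridine hemochromogen assay, both expressed in nmol. Values are the mean ± SD of three determinations.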

[7] = organism: Rattus norvegicus; assay: Cytochrome P-450 loss from phenobarbital pretreated rats was measured in the presence of oxygen and NADPH after 20 min; summary of the method: as §2
[8] = organism: Rattus norvegicus; assay: Percentage cytochrome P-450 loss from phenobarbital pretreated rats was measured in the presence of the NADPH after 30 min; Not detectable
[9] = organism: Rattus norvegicus; assay: Percentage cytochrome P-450 loss from phenobarbital pretreated rats was measured in the presence of the oxygen after 20 min
[10] = organism: Rattus norvegicus; assay: Percentage cytochrome P-450 loss from phenobarbital pretreated rats was measured in the presence of oxygen and NADPH after 20 min; summary of the method: as §1
[11] = organism: Rattus norvegicus; assay: Percentage cytochrome P-450 loss from phenobarbital pretreated rats was measured in the presence of the NADPH after 20 min; Not detectable
[12] = organism: Rattus norvegicus; assay: Percentage cytochrome P-450 loss from phenobarbital pretreated rats was measured in the presence of oxygen and NADPH after 30 min; summary of the method: as §1

## C#CC(O)(/C=C/Cl)CC (configuration not stated) [ETHCHLORVYNOL]
[1]
  Cytochrome loss: Not detectable
[2]
  Cytochrome loss: Not detectable
[3]
  Cytochrome loss: 30%
[4]
  Cytochrome loss: Not detectable
[5]
  Cytochrome loss: Not detectable
[6]
  Heme loss: 0.32 nM
[7]
  P-450 loss: 0.52 nM
[8]
  Cytochrome loss: Not detectable
[9]
  Cytochrome loss: 4%
[10]
  Cytochrome loss: 35%
[11]
  Cytochrome loss: Not detectable
[12]
  Cytochrome loss: 38%
